Data taken from publication PMC6392825 (ChemistryOpen, 2019).
≈ marks a conversion by molar mass, not a printed value.

How the values were obtained:
[1] = Water solubility, shake flask method, 0.1 M phosphate buffer pH 6.8; format: physicochemical; conditions: 37 °C, pH 6.8, aqueous buffer, thermodynamic from solid
[2] = Chemical antioxidant capacity, FRAP assay
HepG2 [3] = assay: Cytotoxicity, mitochondrial activity; format: cell-based; conditions: Homo sapiens, HepG2, 72 h, read-out: IC50 MTT
Method in brief: (§1)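 Seeded at 20000 cells/well in DMEM and grown 24 h at 37 °C, 10% CO2. Medium was then replaced with serum-free medium holding test compound (25 mM DMSO stock) at various concentrations for 72 h, in triplicate; doxorubicin was the positive control. MTT (5 mg/mL stock in PBS) added for 2 h, formazan dissolved in DMSO, A570. IC50 derived from % surviving cells, reported as mean ± SD combined with SRB data.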

HT‐29 [4] = assay: Cytotoxicity, mitochondrial activity; format: cell-based; conditions: Homo sapiens, HT-29, 72 h, read-out: IC50 MTT
Method in brief: as §1

Caco‐2 [5] = assay: Cytotoxicity, mitochondrial activity; format: cell-based; conditions: Homo sapiens, Caco-2, 72 h, read-out: IC50 MTT
Method in brief: as §1

EA.hy926 [6] = assay: Cytotoxicity, mitochondrial activity; format: cell-based; conditions: Homo sapiens, EA.hy 926, 72 h, read-out: IC50 MTT
Method in brief: as §1

HepG2 [7] = assay: Cell growth inhibition, protein content; format: cell-based; conditions: Homo sapiens, HepG2, 72 h, read-out: IC50 SRB
Method in brief: (§2)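 Cell lines from ATCC, grown in DMEM+glutamax with 1% NEAA, 1% P/S and 10% FBS at 37 °C, 10% CO2. Seeded at 20000 cells/well for 24 h, then exposed to test compound (25 mM DMSO stock) for three days. Fixed with cold TCA for 1 h at 4 °C, stained 30 min with 0.4% SRB in 1% acetic acid, dissolved in 10 mM Tris, A490. Triplicate; IC50 given as mean ± SD combined with MTT data (n ≥ 3).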

HT‐29 [8] = assay: Cell growth inhibition, protein content; format: cell-based; conditions: Homo sapiens, HT-29, 72 h, read-out: IC50 SRB
Method in brief: as §2

Caco‐2 [9] = assay: Cell growth inhibition, protein content; format: cell-based; conditions: Homo sapiens, Caco-2, 72 h, read-out: IC50 SRB
Method in brief: as §2

EA.hy926 [10] = assay: Cell growth inhibition, protein content; format: cell-based; conditions: Homo sapiens, EA.hy 926, 72 h, read-out: IC50 SRB
Method in brief: as §2

HepG2 [11] = assay: Intracellular ROS assay; format: cell-based; conditions: for change of intracellular ROS in words: HepG2, vs untreated control, 10 and 1 μM; for activity at 1 µM / activity at 10 µM: Homo sapiens, HepG2, read-out: Intracellular ROS, percentage compared to the untreated control cells (ROS/SRB)
Method in brief: (§3)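 Cells seeded at 20000/well and grown 24 h at 37 °C, 10% CO2, then treated with test compound at 10 and 1 μM in serum-free medium. NAC and doxorubicin served as controls. After a PBS wash, cells were loaded with 20 μM DCFH-DA for 30 min, washed, and held 1 h in phenol red-free DMEM. Fluorescence read at ex 485/em 535 nm and normalized to SRB in the same well. Reported as % of untreated control, n ≥ 3, two-tailed t-test with unequal variances.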

HT‐29 [12] = assay: Intracellular ROS assay; format: cell-based; conditions: for activity at 1 µM / activity at 10 µM: Homo sapiens, HT-29, read-out: Intracellular ROS, percentage compared to the untreated control cells (ROS/SRB)
Method in brief: as §3

Caco‐2 [13] = assay: Intracellular ROS assay; format: cell-based; conditions: for activity at 1 µM / activity at 10 µM: Homo sapiens, Caco-2, read-out: Intracellular ROS, percentage compared to the untreated control cells (ROS/SRB); for change of intracellular ROS in words: Caco‐2, vs untreated control, 10 and 1 μM
Method in brief: as §3

EA.hy926 [14] = assay: Intracellular ROS assay; format: cell-based; conditions: Homo sapiens, EA.hy 926, read-out: Intracellular ROS, percentage compared to the untreated control cells (ROS/SRB)
Method in brief: as §3

Row | SMILES | solubility at 90 min [1] [µM] | solubility at 24 h [1] [µM] | IC50 (HepG2 [7]) [µM] | IC50 (Caco‐2 [9]) [µM] | FRAP (Trolox equivalent per μM) [2] [Trolox equivalent per μM] | FRAP (curcumin equivalent per μM) [2] | IC50 (HepG2 [3]) [µM] | IC50 (HT‐29 [4]) [µM] | IC50 (Caco‐2 [5]) [µM] | IC50 (EA.hy926 [6]) [µM] | IC50 (HT‐29 [8]) [µM] | IC50 (EA.hy926 [10]) [µM] | activity at 1 µM (HepG2 [11]) [%] | activity at 10 µM (HepG2 [11]) [%] | activity at 1 µM (HT‐29 [12]) [%] | activity at 10 µM (HT‐29 [12]) [%] | activity at 1 µM (Caco‐2 [13]) [%] | activity at 10 µM (Caco‐2 [13]) [%] | activity at 1 µM (EA.hy926 [14]) [%] | activity at 10 µM (EA.hy926 [14]) [%] | further results
1 | O=C(/C=C(O)/C=C/c1ccccn1)/C=C/c1c[nH]c2ccccc12 [3 j, (1E,4Z,6E)‐5‐Hydroxy‐1‐(1H‐indol‐3‐yl)‐7‐(pyridin‐2‐yl)hepta‐1,4,6‐trien‐3‐one] | 10.7 ± 0.4 (≈ 3.39 µg/mL) | 7.9 ± 0.2 (≈ 2.5 µg/mL) | 34 ± 2.8 | 40.2 ± 1.9 | 0.16 | 0.15 curcumin equivalent per μM | 38.9 ± 0.8 | 33.8 ± 3.5 | 35.5 ± 0.4 | 1.4 ± 0.2 | 46 ± 3 | 3.7 ± 0.2 | 92.6 ± 6.5 | 96.6 ± 5.9 | 114 ± 15.5 | 102 ± 6.4 | 98.2 ± 2.6 | 84.9 ± 7 | 90.8 ± 2.4 | 111 ± 3.5 | 
2 | COc1cc(/C=C/C(=O)/C=C(O)/C=C/c2cccc3cnccc23)ccc1O [3 e, (1E,4Z,6E)‐5‐Hydroxy‐1‐(4‐hydroxy‐3‐methoxyphenyl)‐7‐(isoquinolin‐5‐yl)hepta‐1,4,6‐triene‐3‐one] | 1.1 ± 0.2 (≈ 0.411 µg/mL) | 1.4 ± 0.2 (≈ 0.523 µg/mL) | 7.3 ± 0.3 | 17.7 ± 3 | 0.21 | 0.20 curcumin equivalent per μM | 4.7 ± 0.2 | 1.3 ± 0.5 | 6.9 ± 0.3 | 5.2 ± 0.2 | 10.7 ± 1.6 | 16.2 ± 0.6 | 103 ± 5.1 | 96.7 ± 4.3 | 80.6 ± 4.8 | 67.6 ± 5.1 | 92.8 ± 11.9 | 72.7 ± 5.1 | 96.3 ± 4.3 | 120 ± 4.4 | change of intracellular ROS in words (Caco‐2 [13]): significantly decreased ROS production

Now from value to compound, other results behind:

Row | solubility at 90 min [1] [µM] | solubility at 24 h [1] [µM] | IC50 (HepG2 [7]) [µM] | IC50 (Caco‐2 [9]) [µM] | SMILES | FRAP (Trolox equivalent per μM) [2] [Trolox equivalent per μM] | FRAP (curcumin equivalent per μM) [2] | IC50 (HepG2 [3]) [µM] | IC50 (HT‐29 [4]) [µM] | IC50 (Caco‐2 [5]) [µM] | IC50 (EA.hy926 [6]) [µM] | IC50 (HT‐29 [8]) [µM] | IC50 (EA.hy926 [10]) [µM] | activity at 1 µM (HepG2 [11]) [%] | activity at 10 µM (HepG2 [11]) [%] | activity at 1 µM (HT‐29 [12]) [%] | activity at 10 µM (HT‐29 [12]) [%] | activity at 1 µM (Caco‐2 [13]) [%] | activity at 10 µM (Caco‐2 [13]) [%] | activity at 1 µM (EA.hy926 [14]) [%] | activity at 10 µM (EA.hy926 [14]) [%] | further results
3 | 5.3 ± 0.1 (≈ 1.68 µg/mL) | 5.4 ± 0.1 (≈ 1.71 µg/mL) | 10.2 ± 0.4 | 10.3 ± 0.1 | O=C(/C=C(O)/C=C/c1cccnc1)/C=C/c1c[nH]c2ccccc12 [3 h, (1E,4Z,6E)‐5‐Hydroxy‐1‐(1H‐indol‐3‐yl)‐7‐(pyridin‐3‐yl)hepta‐1,4,6‐trien‐3‐one] | 0.13 | 0.12 curcumin equivalent per μM | 5 ± 0.3 | 6.4 ± 0.8 | 6.7 ± 0.4 | 6.2 ± 0.3 | 34.6 ± 0.8 | 2.9 ± 0.1 | 115 ± 4.5 | 112 ± 4.9 | 82.3 ± 1.5 | 95.6 ± 4.2 | 111 ± 3.2 | 128 ± 8.2 | 97.9 ± 9.8 | 107 ± 5.3 | change of intracellular ROS in words (HepG2 [11]): significantly increased ROS production
4 | 8.1 ± 1.6 (≈ 2.62 µg/mL) | 14.5 ± 1.1 (≈ 4.69 µg/mL) | 16.8 ± 0.9 | 25 ± 1.8 | COc1cc(/C=C/C(=O)/C=C(O)/C=C/c2cccnc2)ccc1O [3 a, (1E,4Z,6E)‐5‐Hydroxy‐1‐(4‐hydroxy‐3‐methoxyphenyl)‐7‐(pyridin‐3‐yl)hepta‐1,4,6‐triene‐3‐one] | 0.42 | 0.40 curcumin equivalent per μM | 14.1 ± 0.3 | 17.9 ± 0.1 | 14.6 ± 2 | 8.5 ± 0.4 | 20.9 ± 0.9 | 3.8 | 116 ± 12.8 | 82.3 ± 1.9 | 83.2 ± 3.2 | 89.9 ± 4.3 | 106 ± 8.4 | 120 ± 8.7 | 123 ± 9.5 | 95.5 ± 5.1 | change of intracellular ROS in words (HepG2 [11]): significantly decreased ROS signal; change of intracellular ROS in words (HT‐29 [12]; HT‐29, vs untreated control, 10 and 1 μM): significantly decreased ROS signal; change of intracellular ROS in words (Caco‐2 [13]): significantly increased ROS production
5 | 12.2 ± 0.3 (≈ 3.71 µg/mL) | 12 ± 0.7 (≈ 3.65 µg/mL) | 9.8 ± 0.3 | 10.1 ± 0.5 | O=C(/C=C(O)/C=C/c1ccc[nH]1)/C=C/c1c[nH]c2ccccc12 [3 l, (1E,4Z,6E)‐5‐Hydroxy‐1‐(1H‐indol‐3‐yl)‐7‐(1H‐pyrrol‐2‐yl)hepta‐1,4,6‐trien‐3‐one] | 0.29 | 0.27 curcumin equivalent per μM | 16.5 ± 0.4 | 10.5 ± 0.1 | 6.5 ± 0.2 | 3.3 ± 0.1 | 10 ± 0.1 | 4.2 ± 0.3 | 600 ± 61.8 | 998 ± 60.2 | 152 ± 8.8 | 558 ± 96.3 | 410 ± 31.9 | 767.2 ± 4.1 | 438 ± 46.1 | 826 ± 22.7 | 
